Results taken from ChEMBL document CHEMBL3108721, “4,4'-Unsymmetrically substituted 3,3'-biphenyl alpha helical proteomimetics as potential coactivator binding inhibitors” (Bioorg Med Chem, 2014).

Experiments:
[1] = biological target: T1, Estrogen receptor (Homo sapiens) (UniProt P03372); experiment: Competitive inhibition of ER-alpha (unknown origin)-GRIP1 interaction expressed in human HepG2 cells assessed as decrease in reporter gene activity at >50 uM after 40 hrs relative to control; format: cell-based; design: scale not given: the % may be the effect or the level left
T1 sequence (whole entry): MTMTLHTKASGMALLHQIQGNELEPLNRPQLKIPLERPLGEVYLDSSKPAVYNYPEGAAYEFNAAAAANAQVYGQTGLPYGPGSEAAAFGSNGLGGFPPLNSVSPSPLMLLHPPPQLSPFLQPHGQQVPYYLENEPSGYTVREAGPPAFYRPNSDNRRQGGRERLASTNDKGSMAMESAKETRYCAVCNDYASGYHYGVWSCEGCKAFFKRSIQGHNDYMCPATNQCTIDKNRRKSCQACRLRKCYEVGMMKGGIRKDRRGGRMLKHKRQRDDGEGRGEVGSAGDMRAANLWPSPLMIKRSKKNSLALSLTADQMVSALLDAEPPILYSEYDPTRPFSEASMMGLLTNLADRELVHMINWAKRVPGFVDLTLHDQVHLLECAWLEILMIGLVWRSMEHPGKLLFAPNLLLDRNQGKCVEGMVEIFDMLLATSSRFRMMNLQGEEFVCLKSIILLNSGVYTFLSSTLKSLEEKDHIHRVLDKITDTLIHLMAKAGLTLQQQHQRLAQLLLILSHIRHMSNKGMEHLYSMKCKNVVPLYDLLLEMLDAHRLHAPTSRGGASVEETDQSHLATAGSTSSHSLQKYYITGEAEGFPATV
Procedure, shortened: (§1)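 HepG2 cells transfected with VP16-ERα, Gal4-DBD-fused GRIP1 LxxLL2 peptide and 5xGal4Luc3 reporter. […] Scored as >50% decrease or increase at <20, 20–50 or >50 μM, or <20% change. 4-hydroxytamoxifen as antagonist control. Cell death and precipitation flagged.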

[2] = biological target: T1, Estrogen receptor (Homo sapiens); experiment: Competitive inhibition of ER-alpha (unknown origin)-GRIP1 interaction expressed in human HepG2 cells assessed as change in reporter gene activity after 40 hrs in presence of estradiol relative to control; format: cell-based; design: concentration or dose not given beside the values; procedure, shortened: as §1
HepG2 [3] = experiment: Cytotoxicity against human HepG2 cells expressing ER-alpha coexpressing GRIP1 assessed as cell death at >50 uM in presence of estradiol; format: cell-based; procedure, shortened: as §1
HepG2 [4] = experiment: Cytotoxicity against human HepG2 cells expressing ER-alpha coexpressing GRIP1 assessed as cell death at >50 uM; format: cell-based; procedure, shortened: as §1
[5] = biological target: T1, Estrogen receptor (Homo sapiens); experiment: Inhibition of ER-alpha (unknown origin) transcriptional activity expressed in ER-negative human SKBR3 cells coexpressing ERE assessed as change in reporter gene activity after 40 hrs relative to control; format: cell-based; design: concentration or dose not given beside the values; conditions: SK-BR-3
Procedure, shortened: (§2)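 ER-negative SKBR3 cells cotransfected with 3xERE-TATA-luciferase, RST7-ERα and pCMV-β-gal for normalization. […] Scored as >50% decrease or increase at <20, 20–50 or >50 μM, or <20% change. 4-hydroxytamoxifen as antagonist control. Cell death above 50 μM flagged.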

[6] = biological target: T1, Estrogen receptor (Homo sapiens); experiment: Inhibition of ER-alpha (unknown origin) transcriptional activity expressed in ER-negative human SKBR3 cells coexpressing ERE assessed as change in reporter gene activity after 40 hrs in presence of estradiol relative to control; format: cell-based; design: concentration or dose not given beside the values; conditions: SK-BR-3; procedure, shortened: as §2
[7] = biological target: T1, Estrogen receptor (Homo sapiens); experiment: Competitive inhibition of ER-alpha (unknown origin)-GRIP1 interaction expressed in human HepG2 cells assessed as change in reporter gene activity after 40 hrs relative to control; format: cell-based; design: concentration or dose not given beside the values; procedure, shortened: as §1
[8] = biological target: T1, Estrogen receptor (Homo sapiens); experiment: Inhibition of ER-alpha (unknown origin) transcriptional activity expressed in ER-negative human SKBR3 cells coexpressing ERE assessed as increase in reporter gene activity at 20 to 50 uM after 40 hrs relative to control; format: cell-based; design: scale not given: the % may be the effect or the level left; conditions: SK-BR-3; procedure, shortened: as §2
[9] = biological target: T1, Estrogen receptor (Homo sapiens); experiment: Inhibition of ER-alpha (unknown origin) transcriptional activity expressed in ER-negative human SKBR3 cells coexpressing ERE assessed as increase in reporter gene activity at <20 uM after 40 hrs relative to control; format: cell-based; design: scale not given: the % may be the effect or the level left; conditions: SK-BR-3; procedure, shortened: as §2
[10] = biological target: T1, Estrogen receptor (Homo sapiens); experiment: Competitive inhibition of ER-alpha (unknown origin)-GRIP1 interaction expressed in human HepG2 cells assessed as decrease in reporter gene activity at >50 uM after 40 hrs in presence of estradiol relative to control; format: cell-based; design: scale not given: the % may be the effect or the level left; procedure, shortened: as §1
[11] = biological target: T1, Estrogen receptor (Homo sapiens); experiment: Inhibition of ER-alpha (unknown origin) transcriptional activity expressed in ER-negative human SKBR3 cells coexpressing ERE assessed as increase in reporter gene activity at >50 uM after 40 hrs relative to control; format: cell-based; design: scale not given: the % may be the effect or the level left; conditions: SK-BR-3; procedure, shortened: as §2
[12] = Cytotoxicity against ER-negative human SKBR3 cells expressing ER-alpha coexpressing ERE assessed as cell death at >50 uM; format: cell-based; conditions: sk-br-3; procedure, shortened: as §2
[13] = Cytotoxicity against ER-negative human SKBR3 cells expressing ER-alpha coexpressing ERE assessed as cell death at >50 uM in presence of estradiol; format: cell-based; conditions: sk-br-3; procedure, shortened: as §2
[14] = biological target: T1, Estrogen receptor (Homo sapiens); experiment: Competitive inhibition of ER-alpha (unknown origin)-GRIP1 interaction expressed in human HepG2 cells assessed as decrease in reporter gene activity at <20 uM after 40 hrs relative to control; format: cell-based; design: scale not given: the % may be the effect or the level left; procedure, shortened: as §1
[15] = biological target: T1, Estrogen receptor (Homo sapiens); experiment: Competitive inhibition of ER-alpha (unknown origin)-GRIP1 interaction expressed in human HepG2 cells assessed as decrease in reporter gene activity at <20 uM after 40 hrs in presence of estradiol relative to control; format: cell-based; design: scale not given: the % may be the effect or the level left; procedure, shortened: as §1
[16] = biological target: T1, Estrogen receptor (Homo sapiens); experiment: Inhibition of ER-alpha (unknown origin) transcriptional activity expressed in ER-negative human SKBR3 cells coexpressing ERE assessed as decrease in reporter gene activity at <20 uM after 40 hrs in presence of estradiol relative to control; format: cell-based; design: scale not given: the % may be the effect or the level left; conditions: SK-BR-3; procedure, shortened: as §2
[17] = biological target: T1, Estrogen receptor (Homo sapiens); experiment: Inhibition of ER-alpha (unknown origin) transcriptional activity expressed in ER-negative human SKBR3 cells coexpressing ERE assessed as decrease in reporter gene activity at <20 uM after 40 hrs relative to control; format: cell-based; design: scale not given: the % may be the effect or the level left; conditions: SK-BR-3; procedure, shortened: as §2
Estrogen receptor [18] = biological target: T2, Estrogen receptor (Homo sapiens, UniProt P03372); experiment: Competitive inhibition of ER-alpha (unknown origin) ligand binding pocket expressed in ER-negative human SKBR3 cells coexpressing ERE using estradiol as substrate; format: cell-based, SK-BR-3
T2 sequence (P03372 whole entry): T1 sequence (whole entry)
Procedure, shortened: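 SKBR3 (ER-negative breast cancer) cells were transfected with RST7–ERα, a 3xERE-TATA-luciferase reporter and a pCMV-β-gal normalization control. […] Cells were incubated 40 h, then luciferase reporter activity was read.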

Estrogen receptor [19] = biological target: T2, Estrogen receptor; experiment: Mixed-type inhibition of ER-alpha (unknown origin) expressed in ER-negative human SKBR3 cells coexpressing ERE using estradiol as substrate; format: cell-based, SK-BR-3
[20] = biological target: T1, Estrogen receptor (Homo sapiens); experiment: Competitive inhibition of ER-alpha (unknown origin)-GRIP1 interaction expressed in human HepG2 cells assessed as increase in reporter gene activity at >50 uM after 40 hrs relative to control; format: cell-based; design: scale not given: the % may be the effect or the level left; procedure, shortened: as §1
[21] = biological target: T1, Estrogen receptor (Homo sapiens); experiment: Competitive inhibition of ER-alpha (unknown origin)-GRIP1 interaction expressed in human HepG2 cells assessed as decrease in reporter gene activity at 20 to 50 uM after 40 hrs relative to control; format: cell-based; design: scale not given: the % may be the effect or the level left; procedure, shortened: as §1
[22] = biological target: T1, Estrogen receptor (Homo sapiens); experiment: Competitive inhibition of ER-alpha (unknown origin)-GRIP1 interaction expressed in human HepG2 cells assessed as decrease in reporter gene activity at 20 to 50 uM after 40 hrs in presence of estradiol relative to control; format: cell-based; design: scale not given: the % may be the effect or the level left; procedure, shortened: as §1

| Activity [2] [%] | Activity [5] [%] | Activity [6] [%] | Activity [7] [%] | Structure (SMILES) | Activity (HepG2 [3]) | Activity (HepG2 [4]) | also measured |
| --- | --- | --- | --- | --- | --- | --- | --- |
| < 20 | < 20 | < 20 |  | CCOC(=O)COc1ccc(-c2ccc(OCCN(C)C)cc2)cc1Cc1ccc(-c2ccccc2)cc1 | Toxic | Toxic | Activity [1]: > 50% |
| < 20 |  | < 20 | < 20 | CCOC(=O)COc1ccc(-c2ccc(OCCN(C)C)c(Cc3ccc(-c4ccccc4)cc3)c2)cc1Cc1ccc(-c2ccccc2)cc1 |  |  | Activity [8]: > 50% |
|  | < 20 | < 20 | < 20 | CCOC(=O)COc1ccc(-c2ccc(O)cc2)cc1Cc1ccc2ccccc2c1 |  |  | Activity [10]: > 50% |
| < 20 |  | < 20 |  | CCOC(=O)COc1ccc(-c2ccc(OCCN(C)C)c(Cc3ccc4ccccc4c3)c2)cc1Cc1ccc2ccccc2c1 | Toxic | Toxic | Activity [11]: > 50%; Activity [20]: > 50%; Activity [12]: Toxic; Activity [13]: Toxic |
|  | < 20 | < 20 |  | CCOC(=O)COc1ccc(-c2ccc(O)c(Cc3ccc(-c4ccccc4)cc3)c2)cc1 |  |  | Activity [21]: > 50%; Activity [22]: > 50% |

The remaining lines, values behind:

| Structure (SMILES) | Activity [2] [%] | Activity [5] [%] | Activity [6] [%] | Activity [7] [%] | Activity (HepG2 [3]) | Activity (HepG2 [4]) | also measured |
| --- | --- | --- | --- | --- | --- | --- | --- |
| CCOC(=O)COc1ccc(-c2ccc(O)c(CC3CCCCC3)c2)cc1CC1CCCCC1 | < 20 | < 20 | < 20 | < 20 | Toxic | Toxic |  |
| CCOC(=O)COc1ccc(-c2ccc(O)cc2)cc1CC1CCCCC1 | < 20 |  | < 20 | < 20 |  |  | Activity [9]: > 50% |
| CCCCCCCc1cc(-c2ccc(O)cc2)ccc1OCC(=O)OCC | < 20 | < 20 | < 20 | < 20 |  |  |  |
| CCOC(=O)COc1ccc(-c2ccc(OCCN(C)C)c(CC3CCCCC3)c2)cc1CC1CCCCC1 |  |  | < 20 | < 20 |  |  | Activity [11]: > 50%; Activity [12]: Toxic; Activity [10]: > 50%; Activity [13]: Toxic |
| CCOC(=O)COc1ccc(-c2ccc(OCCN(C)C)cc2)cc1Cc1ccc2ccccc2c1 |  |  |  |  | Toxic | Toxic | Activity [14]: > 50%; Activity [15]: > 50%; Activity [16]: > 50%; Activity [17]: > 50%; IC50 (Estrogen receptor [18]): 3.2 µM |
| CCOC(=O)COc1ccc(-c2ccc(OCCN(C)C)cc2)cc1CC1CCCCC1 |  |  |  |  |  |  | Activity [14]: > 50%; Activity [15]: > 50%; Activity [16]: > 50%; Activity [17]: > 50%; IC50 (Estrogen receptor [19]): 12.7 µM |
| CCOC(=O)COc1ccc(-c2ccc(OCCN(C)C)c(Cc3ccc(-c4ccccc4)cc3)c2)cc1 |  |  |  |  | Toxic | Toxic | Activity [14]: > 50%; Activity [15]: > 50%; Activity [16]: > 50%; Activity [17]: > 50%; IC50 (Estrogen receptor [18]): 3.1 µM |
